Assay results pooled from the literature.
Compare with care: the assays were run in different laboratories.
Organism: Escherichia coli
Read-out: microbial growth

Structure (SMILES) | method | cells | strain | time | pH | notes | MIC
N=C(N)c1ccc(OCc2ccc(COc3ccc(C(=N)N)cc3)cc2)cc1 | – | – | BW25113 | 20 h | – | – | > 200 µg/mL
CC(C)Oc1c(N)ccc(C(=O)Nc2ccc(C(=O)N[C@@H](CC(N)=O)C(=O)Nc3ccc(C(=O)Nc4ccc(C(=O)Nc5ccc(C(=O)O)cc5)c(O)c4OC(C)C)cc3)cc2)c1O | – | – | DSM1116 | – | – | – | 2 µg/mL
CCCCCCCC(=O)Oc1c(C)c(O)c(C(=O)/C=C/c2ccccc2)c(OC)c1C | broth dilution | – | ATCC25922 | – | – | – | 5000 µg/mL
N=C(N)c1cccc(OCc2ccccc2COc2cccc(C(=N)N)c2)c1 | – | – | BW25113 | – | – | – | > 200 µg/mL
C/C(O)=C1\C(=O)C(CC(C)C)N(C(=O)C=Cc2ccccc2)C1=O (stereo not drawn) | – | K12 | K12 | – | – | – | > 200 µg/mL
Cc1ccc(C)n1-c1ccc(-c2nnc(-c3ccc(Br)cc3)[nH]2)cc1 | broth dilution | – | ATCC10536 | 18 h | – | – | 125 µg/mL
N=C(N)c1ccc(OCc2cc(COc3ccc(C(=N)N)cc3)cc(-c3ccccc3)c2)cc1 | broth dilution | – | ATCC25922 | – | – | – | 100 µg/mL
O=C(CCCCCCCC[P+](c1ccccc1)(c1ccccc1)c1ccccc1)Nc1cc(O)c(O)c(O)c1.[Br-] | broth dilution | – | ATCC25922 | 18 h | – | – | > 32 µg/mL
CCCCCCC#Cc1cncc(-c2nnc(SCc3ccc(Cl)c(F)c3)n2C)c1 | – | – | – | – | – | – | ≥ 20 µg/mL
Clc1ccc(-c2nc3ccccc3[nH]2)c(Cl)c1 | broth dilution | – | ATCC25922 | – | – | – | 128 µg/mL
CC(C)Oc1c(-n2cc(-c3ccc(NC(=O)C(CC(N)=O)NC(=O)c4ccc(NC(=O)c5ccc(C#N)cc5)cc4)cc3)nn2)ccc(C(=O)Nc2ccc(C(=O)O)cc2)c1O (stereo not drawn) | – | – | DSM1116 | – | – | – | 0.06 µg/mL
Brc1cccc(NCc2ccc(Oc3ccccn3)cc2)c1 | – | – | – | – | – | – | > 50 µg/mL
COc1c(C)c(OC(C)=O)c(C)c(OC(C)=O)c1C(=O)/C=C/c1ccccc1 | broth dilution | – | ATCC25922 | – | – | – | 5000 µg/mL
O=C(CCCCCCCCCC[P+](c1ccccc1)(c1ccccc1)c1ccccc1)Nc1cc(O)c(O)c(O)c1.[Br-] | broth dilution | – | ATCC25922 | 18 h | – | – | > 32 µg/mL
COc1ccc(NCc2ccc(Oc3ccccn3)cc2)cc1 | – | – | – | – | – | – | > 25 µg/mL
Cc1ccc(C)n1-c1ccc(-c2n[nH]c(=S)[nH]2)cc1 | broth dilution | – | ATCC10536 | 18 h | – | – | 8 µg/mL
CCCCCCC#Cc1cncc(-c2nnc(SCc3ccc(C#N)cc3)n2C)c1 | – | – | – | – | – | – | ≥ 20 µg/mL
C=CCn1c(-c2ccc(Cl)c(Cl)c2)nc2ccccc21 | broth dilution | – | ATCC25922 | – | – | – | 64 µg/mL
CC(=O)Nc1ccc(C(=O)Nc2ccc(C(=O)N[C@@H](CC(N)=O)C(=O)Nc3ccc(C(=O)Nc4ccc(C(=O)Nc5ccc(C(=O)O)cc5)c(O)c4OC(C)C)cc3)cc2)cc1 | – | – | DSM1116 | – | – | – | 16 µg/mL
CO[C@H]1/C=C/O[C@@]2(C)Oc3c(C)c(O)c4c(O)c(c(/C=N/N5CCN(C)CC5)c(O)c4c3C2=O)NC(=O)/C(C)=C\C=C\[C@H](C)[C@H](O)[C@@H](C)[C@@H](O)[C@@H](C)[C@H](OC(C)=O)[C@@H]1C | – | – | ATCC25922 | – | – | – | 4 µg/mL
N=C(N)c1ccc(OCCCCCCCCCOc2ccc(C(=N)N)cc2)cc1 | broth dilution | – | BW25113 | – | – | – | > 25 µg/mL
C[C@H]1[C@H](NC(=O)/C(=N\OC(C)(C)C(=O)O)c2csc(N)n2)C(=O)N1S(=O)(=O)O | agar dilution | – | ATCC25 | – | – | – | 0.06 µg/mL
CC(C)Oc1c(NC(=O)c2ccc(NC(=O)[C@H](CC(N)=O)NC(=O)c3ccc(NC(=O)c4ccccc4[N+](=O)[O-])cc3)cc2)ccc(C(=O)Nc2ccc(C(=O)O)cc2)c1O | – | – | DSM1116 | – | – | – | 8 µg/mL
C[C@@H](O)[C@H]1C(=O)N2C(C(=O)O)=C(S[C@@H]3CN[C@H](C(=O)N(C)C)C3)[C@H](C)[C@H]12 | broth dilution | – | ATCC25922 | – | – | – | ≤ 0.125 µg/mL
CCCc1nc(Cl)c2c(c1O)C(=O)C1=C(O)[C@]3(O)C(=O)C(C(N)=O)=C(O)[C@@H](N(C)C)[C@@H]3C[C@@H]1C2.Cl | broth dilution | – | ATCC25922 | – | – | – | 16 µg/mL
Cc1ccc2nc(-c3ccc(Cl)c(Cl)c3)[nH]c2c1 | broth dilution | – | ATCC25922 | – | – | – | 32 µg/mL
Cc1ccc(C)n1-c1ccc(C(=O)NNC=O)cc1 | broth dilution | – | ATCC10536 | 18 h | – | – | 31.2 µg/mL

Structure (SMILES) | method | cells | strain | time | pH | notes | MIC
CC(NCCCNC(=O)c1ccc(Cl)s1)c1cc2cc(Br)ccc2[nH]1 (stereo not drawn) | broth dilution | – | ATCC25922 | – | – | – | 32 µg/mL
N=C(N)c1ccc(OCc2ccc(Br)cc2COc2ccc(C(=N)N)cc2)cc1 | broth dilution | – | ATCC25922 | – | – | – | > 200 µg/mL
CC(C)(O/N=C(\C(=O)N[C@@H]1C(=O)N2C(C(=O)[O-])=C(C[n+]3ccccc3)CS[C@H]12)c1csc(N)n1)C(=O)O | broth dilution | – | ATCC25922 | – | – | – | 0.25 µg/mL
CC(C)Oc1c(NC(=O)c2ccc(NC(=O)[C@H](CC(N)=O)NC(=O)c3ccc(NC(=O)c4ccc([N+](=O)[O-])c(OC(C)C)c4O)cc3)cc2)ccc(C(=O)Nc2ccc(C(=O)O)cc2)c1O | – | – | DSM1116 | – | – | – | > 64 µg/mL
CC1=NN(CNc2ccc(O)cc2)C(=O)C1=NNn1c(-c2ccccc2)nc2ccccc2c1=O | broth dilution | – | – | 24 h | – | – | 107 µM
CC(C)Oc1c(NC(=O)c2ccc(NC(=O)[C@H](CC(N)=O)NC(=O)c3ccc(NC(=O)c4cccc([N+](=O)[O-])c4)cc3)cc2)ccc(C(=O)Nc2ccc(C(=O)O)cc2)c1O | – | – | DSM1116 | – | – | – | > 64 µg/mL
COc1ccc(-c2nc3ccc(C)cc3[nH]2)cc1O | broth dilution | – | ATCC25922 | – | – | – | 64 µg/mL
C[C@@H](O)[C@H]1C(=O)N2C(C(=O)O)=C(S[C@@H]3CN[C@H](C(=O)N(C)C)C3)[C@H](C)[C@H]12 | broth dilution | – | KCTC1682 | 16 h | – | – | 0.5 µM
CNC(C)C1CCC(N)C(OC2C(N)CC(N)C(OC3OCC(C)(O)C(NC)C3O)C2O)O1 (stereo not drawn) | broth dilution | K12 | K12 | – | pH 7 | – | 0.25 µg/mL
N=C(N)c1ccc(OCc2cccc(COc3ccc(C(=N)N)cc3)c2)cc1 | broth dilution | – | W3110 | – | – | – | 100 µg/mL
Cc1ccc2nc(-c3ccc([N+](=O)[O-])cc3)n(Cc3ccccc3Cl)c2c1 | broth dilution | – | ATCC25922 | – | – | – | 32 µg/mL
NC1CCc2c1[nH]c1ccc(Cl)c(Cl)c21 (stereo not drawn) | broth dilution | – | ATCC25922 | – | – | – | 16 µg/mL
CC(C)Oc1c(NC(=O)c2ccc(NC(=O)[C@H](CC(N)=O)NC(=O)c3ccc(NC(=O)C(C)Sc4ccc(C#N)cc4)cc3)cc2)ccc(C(=O)Nc2ccc(C(=O)O)cc2)c1O (stereo partly drawn) | – | – | DSM1116 | – | – | – | 0.25 µg/mL
COc1cccc(NCc2ccc(Oc3ccccn3)cc2)c1 | – | – | – | – | – | – | > 50 µg/mL
Cc1ccc2nc(-c3ccncc3)[nH]c2c1 | broth dilution | – | ATCC25922 | – | – | – | 64 µg/mL
O=C(Nc1ncc([N+](=O)[O-])s1)c1cc2ccccc2s1 | – | – | – | – | – | – | < 50 µM
CC(C)Oc1c(NC(=O)c2ccc(NC(=O)[C@H](CC(N)=O)NC(=O)c3ccc(NC(=O)c4ccc(C#N)cc4)cc3)cc2)ccc(C(=O)Nc2cc(C(=O)O)n(C)c2)c1O | – | – | DSM1116 | – | – | – | 0.5 µg/mL
C=CCn1c(-c2ccc([N+](=O)[O-])cc2)nc2ccc(C)cc21 | broth dilution | – | ATCC25922 | – | – | – | 64 µg/mL
CCCCCCC/C=C/C(=O)N1C(=O)/C(=C(/C)O)C(=O)C1CCCCN (stereo not drawn) | – | K12 | K12 | – | – | – | > 200 µg/mL
N=C(N)c1ccc(OCc2ccccc2COc2ccc(C(=N)N)cc2)cc1 | – | – | BW25113 | – | – | – | > 200 µg/mL
C=CCn1c(-c2ccc([N+](=O)[O-])cc2)nc2ccccc21 | broth dilution | – | ATCC25922 | – | – | – | 64 µg/mL
COc1c(C)c(OC(=O)c2ccc(C)cc2)c(C)c(O)c1C(=O)/C=C/c1ccccc1 | broth dilution | – | ATCC25922 | – | – | – | 5000 µg/mL
CCCCCCC/C=C/C(=O)N1C(=O)/C(=C(\O)c2ccc(O)cc2)C(=O)C1CC(C)C (stereo not drawn) | – | K12 | K12 | – | – | – | > 200 µg/mL
Cc1c(CN(C)C(=O)/C=C/c2cnc3c(c2)CC(CCN)C(=O)N3)oc2ccccc12.Cl (stereo not drawn) | broth dilution | – | BAA2471 | – | – | clinical isolate | 4 µg/mL
CNC(=O)c1cc(Oc2ccc(NC(=O)Nc3ccc(Cl)c(C(F)(F)F)c3)cc2)ccn1 | – | – | CFT073 | – | – | – | > 100 µM
N=C(N)c1ccc(OCCCCCCCCCCCOc2ccc(C(=N)N)cc2)cc1 | – | – | BW25113 | – | – | – | 50 µg/mL
CC(=O)NCN1N=C(C)C(=NNn2c(-c3ccccc3)nc3ccccc3c2=O)C1=O | broth dilution | – | – | 24 h | – | – | 59.9 µM
